Ends that are not written are not given here.
Columns and labels:
[1] = cited from earlier work
INS-1 cells [2] = test: Insulin receptor beta subunit expression in INS-1 cells; assay type: cell-based; conditions: 10 nM SCD/peptides or 210 nM SeNPs/SC, 48 h, Western blot IR-β
INS-1 cells [3] = test: Glucose uptake of INS-1 cells; assay type: cell-based; conditions: 10 nM SCD/peptides or 210 nM SeNPs/SC, KRBH buffer with 16.7 mM glucose, 20 min
db/db mice [4] = test: Acute blood glucose lowering after single intraperitoneal dose in db/db mice; assay type: in vivo; conditions: 20 nmol/kg single intraperitoneal dose
Procedure, shortened: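 Male 10-week-old db/db mice (type 2 diabetic), six groups of eight, with blood glucose measured before treatment. A single intraperitoneal dose of 20 nmol/kg (dosed by peptide content) was given, diluted in sterile normal saline. Blood glucose was read at 0.5 h, then hourly from 1 to 15 h. Controls were saline (same volume), reference peptides at 20 nmol/kg, and peptide-free nanoparticle carrier at 42.1 μg/kg.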

db/db mice [5] = test: Chronic 12-week daily administration in db/db mice; assay type: in vivo; conditions: daily i.p. 12 weeks, 20 nmol/kg (SC 42.1 μg/kg), mean ± SEM, n=8

| Substance | half-life of wild PACAP ([1]; abstract, comparator for SCD half-life, ref not given) | insulin receptor expression level vs PBS group (INS-1 cells [2]) | glucose uptake (INS-1 cells [3]) | hypoglycemic effect (db/db mice [4]) | CHOL (db/db mice [5]) | Free fatty acid (db/db mice [5]) | HDL-C (db/db mice [5]) | LDL-C (db/db mice [5]) | TG (db/db mice [5]) | Water consumption (db/db mice [5]) | Whole white fat (db/db mice [5]) | half-life ([1]; in vivo) |
| --- | --- | --- | --- | --- | --- | --- | --- | --- | --- | --- | --- | --- |
| pituitary adenylate cyclase activating peptide [PACAP] | ~ 5 min | – | – | – | – | – | – | – | – | – | – | – |
| HSDAVFTDNYTRLRKQVAAKKYLQSIKNKRY-NH2 (C-terminus assumed) [BAY55-9837] | – | 1.25 fold | 1.44 mM | momentary hypoglycemic effect within 30 min | 2.55 ± 0.25 mmol/L | 1.30±0.19 mEq/L | 1.46 ± 0.20 mmol/L | 0.63 ± 0.12 mmol/L | 1.93 ± 0.14 mmol/L | 27.2 ± 1.90 g/day | 15.3 ± 1.28 g | ~ 5 min |

Reference: article PMC5367579 (International Journal of Nanomedicine, 2017)
